Common to all, as to details: 0.05 h
The subject of experiment [1] is Blood. As to the kind of experiment: Inhibition of arachidonic acid-induced platelet aggregation in human blood after 3 mins by turbidimetric assay. Format: functional, tissue-based. The method in brief:
(§1)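 Washed human platelets were prepared from ACD-anticoagulated blood of healthy volunteers who had taken no drugs for two weeks. They were resuspended at 3 × 10⁸/ml in Tyrode's solution with Ca²⁺ 2 mM, glucose 11.1 mM and BSA 3.5 mg/ml. Platelets were preincubated with DMSO (0.5%) or compound at 37 °C for 3 min, stirring at 1200 rpm. Inducers were arachidonic acid, collagen, U46619 or thrombin (0.1 U/ml). Aggregation was read by light transmission. IC50 is mean ± SEM, n = 3.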

Experiment [2] has as its system Blood. Nature of the experiment: Inhibition of U46619-induced platelet aggregation in human blood after 3 mins by turbidimetric assay. The format is functional, tissue-based. Put shortly:
as §1

For experiment [3], the system named is Blood. As to the kind of experiment: Inhibition of thrombin-induced platelet aggregation in human blood after 3 mins by turbidimetric assay.
Experiment [4] has as its system Blood. Nature of the experiment: Inhibition of collagen-induced platelet aggregation in human blood after 3 mins by turbidimetric assay.

The text below walks through data of ChEMBL document CHEMBL1150253, “Synthesis and anti-platelet evaluation of 2-benzoylaminobenzoate analogs” (Bioorg Med Chem, 2008).

Broadly, the IC50 is the concentration that inhibits the measured activity by half. The low end stands for greater potency, the high end for weaker potency. With `CCOC(=O)c1ccc(Cl)cc1NC(=O)c1ccccc1F`, the IC50 is 3.8 µM with Blood [1], more than 100 µM with Blood [2], more than 100 µM in the experiment on Blood [3] and 20.1 µM with Blood [4].
`CCOC(=O)c1ccc(Cl)cc1NC(=O)c1ccccc1Br`: the IC50 was 3.6 µM in the experiment with Blood [1], more than 100 µM in the experiment on Blood [2], more than 100 µM in the experiment on Blood [3] and 13.9 µM in the experiment with Blood [4].
`CCOC(=O)c1ccc(Cl)cc1NC(=O)c1ccccc1C`: the IC50 was 4.9 µM in the experiment with Blood [1], more than 100 µM in the experiment with Blood [2], more than 100 µM in the experiment on Blood [3] and 15.9 µM with Blood [4].
As for `CCCOC(=O)c1ccc(Cl)cc1NC(=O)c1ccccc1F`, the IC50 in the experiment on Blood [1] is 1.6 µM; with Blood [2], more than 100 µM; with Blood [3], more than 100 µM; in the experiment with Blood [4] it was 11.6 µM.
For `CCCOC(=O)c1ccc(Cl)cc1NC(=O)c1ccccc1Br`, the IC50 with Blood [1] is 3.5 µM; with Blood [2], more than 100 µM; in the experiment on Blood [3], more than 100 µM; with Blood [4] it was 9.5 µM.
For `CCOC(=O)c1ccc(Cl)cc1NC(=O)c1ccccc1OC`, the IC50 in the experiment with Blood [1] is 4.9 µM; in the experiment on Blood [2] it was more than 100 µM; in the experiment on Blood [3] it was more than 100 µM; with Blood [4], 46.4 µM.
For `CCCOC(=O)c1ccc(Cl)cc1NC(=O)c1ccccc1OC`, the IC50 with Blood [1] is 23.4 µM; in the experiment with Blood [2], more than 100 µM; in the experiment with Blood [3], more than 100 µM; in the experiment on Blood [4], more than 100 µM.
Turning to `CCOC(=O)c1ccc(Cl)cc1NC(=O)c1ccccc1Cl`, the IC50 was 1 µM in the experiment with Blood [1], more than 100 µM in the experiment with Blood [2], more than 100 µM in the experiment with Blood [3] and 7.6 µM in the experiment with Blood [4].
With `CCCOC(=O)c1ccc(Cl)cc1NC(=O)c1ccccc1C`, the IC50 is 2.2 µM in the experiment on Blood [1], more than 100 µM in the experiment with Blood [2], more than 100 µM in the experiment on Blood [3] and 8.3 µM in the experiment with Blood [4].
`CCCNC(=O)c1ccc(Cl)cc1NC(=O)c1ccccc1Cl`: the IC50 in the experiment on Blood [1] was 3.4 µM; in the experiment with Blood [2], more than 100 µM; in the experiment on Blood [3] it was more than 100 µM; with Blood [4], 4.1 µM.
As to `CCCNC(=O)c1ccc(Cl)cc1NC(=O)c1ccccc1OC`, the IC50 was 6 µM with Blood [1], more than 100 µM with Blood [2], more than 100 µM in the experiment on Blood [3] and 11.1 µM in the experiment with Blood [4].
Turning to `CCOC(=O)c1ccc(F)cc1NC(=O)c1ccccc1C`, the IC50 in the experiment on Blood [1] was 21.1 µM; in the experiment on Blood [4] it was 36.1 µM.
For the molecule `CCCOC(=O)c1ccc([N+](=O)[O-])cc1NC(=O)c1ccccc1OC`, the IC50 in the experiment with Blood [1], in the experiment with Blood [3] and in the experiment with Blood [4] was more than 100 µM throughout.
On to `CCCCOC(=O)c1ccc(Cl)cc1NC(=O)c1c(Cl)cccc1Cl`, for which the IC50 with Blood [1], in the experiment with Blood [2], in the experiment on Blood [3] and in the experiment with Blood [4] was more than 100 µM each time.
On to `CC(C)OC(=O)c1ccc(Cl)cc1NC(=O)c1c(F)cccc1F`, for which the IC50 with Blood [1] is more than 100 µM; with Blood [2], more than 100 µM; in the experiment with Blood [3], more than 100 µM; in the experiment with Blood [4], 28.8 µM.
Turning to `CCCCOC(=O)c1ccc(Cl)cc1NC(=O)c1ccccc1OC`, the IC50 in the experiment on Blood [1], with Blood [2], with Blood [3] and in the experiment with Blood [4] was more than 100 µM in each case.
Take `CCCCOC(=O)c1ccc(Cl)cc1NC(=O)c1ccccc1F`: the IC50 in the experiment with Blood [1] is 3 µM; with Blood [2] it was more than 100 µM; in the experiment on Blood [3], more than 100 µM; in the experiment on Blood [4], 32.1 µM.
`CCCCNC(=O)c1ccc(Cl)cc1NC(=O)c1c(F)cccc1F`: the IC50 in the experiment on Blood [1] is 3.5 µM; in the experiment with Blood [2], more than 100 µM; with Blood [3], more than 100 µM; with Blood [4], 1 µM.
For the molecule `CCCOC(=O)c1ccc(F)cc1NC(=O)c1ccccc1Cl`, the IC50 is 1.6 µM with Blood [1], more than 100 µM with Blood [3] and 9.3 µM in the experiment on Blood [4].
For `CCCOC(=O)c1ccc(F)cc1NC(=O)c1ccccc1Br`, the values for the IC50 in the experiment with Blood [1], in the experiment with Blood [3] and in the experiment on Blood [4] were 3.3 µM, more than 100 µM and 16.7 µM, respectively.
On to `CCCOC(=O)c1ccc(F)cc1NC(=O)c1ccccc1C`, for which the IC50 in the experiment on Blood [1] was 2 µM; in the experiment on Blood [3], more than 100 µM; in the experiment with Blood [4], 25.1 µM.
In the case of `CCCOC(=O)c1ccc(F)cc1NC(=O)c1ccccc1OC`, the figures for the IC50 in the experiment on Blood [1], with Blood [3] and in the experiment on Blood [4] were 31.5 µM, more than 100 µM and 33.2 µM, respectively.
Take `CCOC(=O)c1ccc(Cl)cc1NC(=O)c1c(F)cccc1F`: the values for the IC50 with Blood [1], with Blood [2] and with Blood [3] were 0.9 µM, more than 100 µM and more than 100 µM, respectively.
As to `CC(C)OC(=O)c1ccc(Cl)cc1NC(=O)c1ccccc1F`, the IC50 is more than 100 µM in the experiment on Blood [1], more than 100 µM with Blood [2], more than 100 µM in the experiment with Blood [3] and 36.7 µM in the experiment on Blood [4].
Take `CC(C)OC(=O)c1ccc(Cl)cc1NC(=O)c1ccccc1Cl`: the IC50 in the experiment on Blood [1] is 82.2 µM; with Blood [2], more than 100 µM; with Blood [3] it was more than 100 µM; in the experiment with Blood [4] it was 8.51 µM.
Consider `CCCOC(=O)c1ccc(F)cc1NC(=O)c1ccccc1F`, for which the values for the IC50 in the experiment on Blood [1], in the experiment on Blood [3] and with Blood [4] were 1.6 µM, more than 100 µM and 14.5 µM, respectively.
For the molecule `CCCCOC(=O)c1ccc(Cl)cc1NC(=O)c1c(F)cccc1F`, the half-inhibitory concentration (IC50) was 1.5 µM with Blood [1], more than 100 µM with Blood [2], more than 100 µM with Blood [3] and 21.8 µM with Blood [4].
As for `CCCOC(=O)c1ccc(C)cc1NC(=O)c1ccccc1F`, the IC50 was 0.9 µM in the experiment with Blood [1], more than 100 µM with Blood [3] and 11.3 µM in the experiment on Blood [4].
As for `CCCOC(=O)c1ccc(C)cc1NC(=O)c1ccccc1Cl`, the IC50 in the experiment on Blood [1] stood at 1.6 µM; with Blood [4], 7.8 µM.
As to `CCOC(=O)c1ccc(Cl)cc1NC(=O)c1c(Cl)cccc1Cl`, the IC50 is 68.3 µM with Blood [1], more than 100 µM in the experiment on Blood [2], more than 100 µM in the experiment with Blood [3] and 32.3 µM in the experiment on Blood [4].
As to `CCCOC(=O)c1ccc(Cl)cc1NC(=O)c1c(Cl)cccc1Cl`, the IC50 in the experiment with Blood [1] was 38.4 µM; in the experiment with Blood [2] it was more than 100 µM; in the experiment on Blood [3], more than 100 µM; in the experiment with Blood [4], 29.7 µM.
In the case of `CCCNC(=O)c1ccc(Cl)cc1NC(=O)c1ccccc1Br`, the IC50 was 1.5 µM with Blood [1], more than 100 µM in the experiment on Blood [2], more than 100 µM in the experiment with Blood [3] and 3.4 µM in the experiment with Blood [4].
For `CCCNC(=O)c1ccc(Cl)cc1NC(=O)c1ccccc1C`, the IC50 in the experiment with Blood [1] was 8.4 µM; with Blood [2] it was more than 100 µM; in the experiment on Blood [3], more than 100 µM; in the experiment on Blood [4], 10.3 µM.
On to `CCCCOC(=O)c1ccc(Cl)cc1NC(=O)c1ccccc1C`, for which the IC50 in the experiment on Blood [1] is 4.7 µM; with Blood [2], more than 100 µM; with Blood [3], more than 100 µM; in the experiment on Blood [4], 76.2 µM.
Consider `CCCNC(=O)c1ccc(Cl)cc1NC(=O)c1c(F)cccc1F`, for which the IC50 with Blood [1] was 2.9 µM; in the experiment on Blood [2] it was more than 100 µM; in the experiment with Blood [3] it was more than 100 µM; in the experiment with Blood [4] it was 1 µM.
On to `CCCCNC(=O)c1ccc(Cl)cc1NC(=O)c1ccccc1F`, for which the IC50 with Blood [1] was 3.5 µM; with Blood [2], more than 100 µM; in the experiment on Blood [3], more than 100 µM; with Blood [4], 2.2 µM.
On to `CCCOC(=O)c1ccc([N+](=O)[O-])cc1NC(=O)c1ccccc1F`, for which the IC50 in the experiment with Blood [1] is 4.7 µM; in the experiment on Blood [3], more than 100 µM; with Blood [4] it was 3.5 µM.
Regarding `CCCOC(=O)c1ccc([N+](=O)[O-])cc1NC(=O)c1ccccc1Br`, the IC50 with Blood [1] was 2.5 µM; with Blood [3], more than 100 µM; with Blood [4], 4.9 µM.
For the molecule `CCCOC(=O)c1ccc([N+](=O)[O-])cc1NC(=O)c1ccccc1C`, the IC50 in the experiment with Blood [1] was 4.7 µM; in the experiment with Blood [3] it was more than 100 µM; in the experiment with Blood [4], 8 µM.
For `CCCOC(=O)c1ccc(C)cc1NC(=O)c1ccccc1C`, in that order: 5.8 µM, more than 100 µM and 20.1 µM.
`CCCOC(=O)c1ccc(C)cc1NC(=O)c1ccccc1OC`: the figures for the IC50 with Blood [1], in the experiment on Blood [3] and with Blood [4] were 10.4 µM, more than 100 µM and 62.5 µM, respectively.
Consider `CCCOC(=O)c1ccc([N+](=O)[O-])cc1NC(=O)c1ccccc1Cl`, for which the concentration for half-maximal inhibition (IC50) in the experiment on Blood [1] was 2 µM; in the experiment on Blood [3], more than 100 µM; with Blood [4], 2.9 µM.
As to `CCCCOC(=O)c1ccc(Cl)cc1NC(=O)c1ccccc1Cl`, the IC50 with Blood [1] is 2.1 µM; in the experiment with Blood [2], more than 100 µM; in the experiment on Blood [3], more than 100 µM; in the experiment with Blood [4] it was 19.5 µM.
Take `COC(=O)c1ccc(Cl)cc1NC(=O)c1c(Cl)cccc1Cl`: the IC50 is 12.6 µM in the experiment with Blood [1], more than 100 µM in the experiment with Blood [2], more than 100 µM with Blood [3] and 3.4 µM with Blood [4].
Take `CCCCOC(=O)c1ccc(Cl)cc1NC(=O)c1ccccc1Br`: the IC50 is 7.1 µM in the experiment on Blood [1], more than 100 µM in the experiment with Blood [2], more than 100 µM in the experiment with Blood [3] and 50.4 µM in the experiment with Blood [4].
As to `CCOC(=O)c1ccc(F)cc1NC(=O)c1ccccc1Cl`, the IC50 in the experiment with Blood [1] was determined as 4.1 µM; with Blood [4], 11 µM.
`CCCCNC(=O)c1ccc(Cl)cc1NC(=O)c1ccccc1Cl`: the IC50 with Blood [1] was 3.4 µM; with Blood [2], more than 100 µM; in the experiment with Blood [3], more than 100 µM; in the experiment on Blood [4], 1.1 µM.
Take `CCCNC(=O)c1ccc(Cl)cc1NC(=O)c1ccccc1F`: the IC50 is 1.9 µM in the experiment with Blood [1], more than 100 µM in the experiment with Blood [2], more than 100 µM in the experiment with Blood [3] and 8.7 µM in the experiment on Blood [4].
For `CCCOC(=O)c1ccc(C)cc1NC(=O)c1ccccc1Br`, the results for the IC50 in the experiment on Blood [1] and in the experiment with Blood [4] were 3.1 µM and 27.3 µM, respectively.
